Test results from ChEMBL document CHEMBL1143019, “Hybrid molecules of estrone: new compounds with potential antibacterial, antifungal, and antiproliferative activities” (2007).
Converted amounts (≈) assume the structure as drawn.

Key:
[1] = test system: Staphylococcus aureus; assay: Antibacterial activity against Staphylococcus aureus SG 511 after 24 hrs by micro-broth dilution method; type: functional; settings: SG 511, 24 h
Method in brief: (§1)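 Microbroth dilution per NCCLS guidelines. Bacteria grown overnight at 37 °C in Mueller–Hinton broth. Compound solution serially diluted twofold in MHB, then wells inoculated to a final 5×10⁵ CFU/mL. Incubated 24 h at 37 °C. MIC (µg/mL) read on an automatic plate reader as the lowest dilution allowing no visible growth.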

[2] = test system: Staphylococcus aureus; assay: Antibacterial activity against methicillin-resistant Staphylococcus aureus 994/93 after 24 hrs by micro-broth dilution method; type: functional
Method in brief: (§2)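 Broth microdilution per NCCLS in Mueller–Hinton broth. Overnight cultures grown at 37 °C. Compound serially diluted twofold, then wells inoculated to a final 5×10⁵ CFU/mL. Plates held at 37 °C for 24 h. MIC (µg/mL) read on an automatic plate reader as the lowest dilution with no visible growth.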

[3] = test system: Staphylococcus aureus; assay: Antibacterial activity against methicillin-resistant Staphylococcus aureus 134/94 after 24 hrs by microbroth dilution method; type: functional; method in brief: as §2
[4] = test system: Micrococcus luteus; assay: Antibacterial activity against Micrococcus luteus ATCC 10240 after 24 hrs by microbroth dilution method; type: functional; settings: ATCC 10240, 24 h; method in brief: as §1
[5] = test system: Enterococcus faecalis; assay: Antibacterial activity against Enterococcus faecalis 1528 after 24 hrs by micro-broth dilution method; type: functional; method in brief: as §1
[6] = test system: Mycolicibacterium smegmatis; assay: Antimicrobial activity against Mycobacterium smegmatis SG 987 after 24 hrs by micro-broth dilution method; type: functional; method in brief: as §1
[7] = test system: Mycolicibacterium aurum; assay: Antimicrobial activity against Mycobacterium aurum SB 66 after 24 hrs by micro-broth dilution method; type: functional; method in brief: as §1
[8] = test system: Mycolicibacterium vaccae; assay: Antimicrobial activity against Mycobacterium vaccae 10670 after 24 hrs by micro-broth dilution method; type: functional; method in brief: as §1
[9] = test system: Mycolicibacterium fortuitum; assay: Antimicrobial activity against Mycobacterium fortuitum Borstel after 24 hrs by microbroth dilution method; type: functional; method in brief: as §1
[10] = test system: Mycobacterium tuberculosis; assay: Antimicrobial activity against Mycobacterium tuberculosis My 331/88 after 14 days; type: functional; settings: 336 h
[11] = test system: Mycobacterium tuberculosis; assay: Antimicrobial activity against Mycobacterium tuberculosis My 331/88 after 21 days; type: functional; settings: 504 h
[12] = test system: Mycobacterium avium; assay: Antimicrobial activity against Mycobacterium avium My 330/88 after 14 days; type: functional; settings: 336 h
[13] = test system: Mycobacterium avium; assay: Antimicrobial activity against Mycobacterium avium My 330/88 after 21 days; type: functional; settings: 504 h
[14] = test system: Mycobacterium kansasii; assay: Antimicrobial activity against Mycobacterium kansasii My 235/80 after 7 days; type: functional; settings: 168 h
Method in brief: (§3)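 Run in Šula semisynthetic liquid medium containing bovine serum. Compounds added as DMSO solutions at final concentrations of […]. Each strain was also inoculated onto Löwenstein–Jensen medium to control inoculum sterility and growth.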

[15] = test system: Mycobacterium kansasii; assay: Antimicrobial activity against Mycobacterium kansasii My 235/80 after 14 days; type: functional; settings: 336 h; method in brief: as §3
[16] = test system: Mycobacterium kansasii; assay: Antimicrobial activity against Mycobacterium kansasii My 235/80 after 21 days; type: functional; settings: 504 h; method in brief: as §3
[17] = test system: Mycobacterium kansasii; assay: Antimicrobial activity against Mycobacterium kansasii My 6509/96 after 7 days; type: functional; settings: 168 h; method in brief: as §3
[18] = test system: Mycobacterium kansasii; assay: Antimicrobial activity against Mycobacterium kansasii My 6509/96 after 14 days; type: functional; settings: 336 h; method in brief: as §3
[19] = test system: Mycobacterium kansasii; assay: Antimicrobial activity against Mycobacterium kansasii My 6509/96 after 21 days; type: functional; settings: 504 h; method in brief: as §3
[20] = test system: L929; assay: Antiproliferative activity against mouse L929 cells after 72 hrs; type: functional; settings: L929, 72 h
Method in brief: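 About 10,000 adherent cells per well in RPMI 1640 with 10% heat-inactivated FBS and penicillin/streptomycin, without HEPES. Exposed to 10 concentrations for 72 h at 37 °C in humidified 5% CO₂. Monolayers fixed with glutaraldehyde, stained 15 min with 0.05% methylene blue, and eluted with 0.33 N HCl; OD read at 630 nm. GI50 derived from dose–response curves relative to control.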

[21] = test system: K562; assay: Antiproliferative activity against human K562 cells after 72 hrs; type: functional; settings: K562, 72 h
Method in brief: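 About 10,000 suspension cells per well in RPMI 1640 with 10% heat-inactivated FBS and penicillin/streptomycin, without HEPES. Exposed to 10 concentrations for 72 h at 37 °C in humidified 5% CO₂. Wells diluted 1:50 in CASYTON and counted electronically, each result the mean of three successive counts. GI50 is where the concentration–response curve crosses 50% of control cell count.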

[22] = test system: HeLa; assay: Cytotoxicity against human HeLa cells after 72 hrs; type: functional; settings: for CC50: Homo sapiens, HeLa, 72 h
Method in brief: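 About 10,000 cells per well in RPMI 1640 were preincubated 48 h without compound. The 10 test concentrations were then applied onto the monolayers and incubated 72 h at 37 °C in humidified 5% CO₂. Monolayers fixed with glutaraldehyde, stained with 0.05% methylene blue, and eluted with 0.33 N HCl; optical density measured at 630 nm.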

[23] = test system: Candida albicans; assay: Antifungal activity against Candida albicans ATCC 44859 after 48 hrs; type: functional; settings: ATCC 44859, 48 h
Method in brief: (§4)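 Modified NCCLS M27-A broth microdilution with clinical isolates subcultured on Sabouraud dextrose agar. Suspensions diluted 1:50 in RPMI 1640 to give a final inoculum of 0.5–2.5×10³ CFU/mL for yeasts or 0.5–5×10⁴ CFU/mL for molds. The RPMI had L-glutamine, no bicarbonate, and 0.165 M MOPS to pH 7.0. Twofold dilutions from 250 to 0.49. Plates held at 35 °C, humid, without agitation. MIC is the lowest concentration giving ≥80% inhibition versus drug-free control, read at 24 and 48 h.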

[24] = test system: Pichia kudriavzevii; assay: Antifungal activity against Candida krusei E28 after 48 hrs; type: functional; method in brief: as §4
[25] = test system: Nakaseomyces glabratus; assay: Antifungal activity against Candida glabrata 20/I after 48 hrs; type: functional; method in brief: as §4
[26] = test system: Trichosporon beigelii; assay: Antifungal activity against Trichosporon beigelii 1188 after 48 hrs; type: functional; method in brief: as §4
[27] = test system: Lichtheimia corymbifera; assay: Antifungal activity against Absidia corymbifera 272 after 48 hrs; type: functional; method in brief: as §4
[28] = test system: Trichophyton benhamiae; assay: Antifungal activity against Trichophyton mentagrophytes 445 after 120 hrs; type: functional, Arthroderma benhamiae
Method in brief: (§5)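 Same modified M27-A microdilution with the mold inoculum of 0.5–5×10⁴ CFU/mL. Medium was RPMI 1640 with L-glutamine, no bicarbonate, and 0.165 M MOPS at pH 7.0. Twofold dilutions from 250 to 0.49. Incubated at 35 °C in a humid atmosphere.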

[29] = test system: Candida albicans; assay: Antifungal activity against Candida albicans ATCC 44859 after 24 hrs; type: functional; settings: ATCC 44859, 24 h; method in brief: as §4
[30] = test system: Candida tropicalis; assay: Antifungal activity against Candida tropicalis 156 after 24 hrs; type: functional; method in brief: as §4
[31] = test system: Candida tropicalis; assay: Antifungal activity against Candida tropicalis 156 after 48 hrs; type: functional; method in brief: as §4
[32] = test system: Pichia kudriavzevii; assay: Antifungal activity against Candida krusei E28 after 24 hrs; type: functional; method in brief: as §4
[33] = test system: Nakaseomyces glabratus; assay: Antifungal activity against Candida glabrata 20/I after 24 hrs; type: functional; method in brief: as §4
[34] = test system: Trichosporon beigelii; assay: Antifungal activity against Trichosporon beigelii 1188 after 24 hrs; type: functional; method in brief: as §4
[35] = test system: Aspergillus fumigatus; assay: Antifungal activity against Aspergillus fumigatus 231 after 24 hrs; type: functional; method in brief: as §4
[36] = test system: Aspergillus fumigatus; assay: Antifungal activity against Aspergillus fumigatus 231 after 48 hrs; type: functional; method in brief: as §4
[37] = test system: Lichtheimia corymbifera; assay: Antifungal activity against Absidia corymbifera 272 after 24 hrs; type: functional; method in brief: as §4
[38] = test system: Trichophyton benhamiae; assay: Antifungal activity against Trichophyton mentagrophytes 445 after 72 hrs; type: functional, Arthroderma benhamiae; method in brief: as §5

| SMILES | MIC [1] [µg/mL] | MIC [2] [µg/mL] | MIC [3] [µg/mL] | MIC [4] [µg/mL] | MIC [5] [µg/mL] | MIC [6] [µg/mL] | MIC [7] [µg/mL] | MIC [8] [µg/mL] | MIC [9] [µg/mL] | MIC [10] [µM] | MIC [11] [µM] | MIC [12] [µM] | MIC [13] [µM] | MIC [14] [µM] | MIC [15] [µM] | MIC [16] [µM] | MIC [17] [µM] | MIC [18] [µM] | GI50 [20] [µg/mL] | GI50 [21] [µg/mL] | also measured |
| --- | --- | --- | --- | --- | --- | --- | --- | --- | --- | --- | --- | --- | --- | --- | --- | --- | --- | --- | --- | --- | --- |
| c1ccc(CSc2ccncc2)cc1 | 100 (≈ 497 µM) | 100 (≈ 497 µM) | > 100 | 100 (≈ 497 µM) | 100 (≈ 497 µM) | 100 (≈ 497 µM) | 25 (≈ 124 µM) | 50 (≈ 248 µM) | 50 (≈ 248 µM) | 125 (≈ 25.2 µg/mL) | 125 (≈ 25.2 µg/mL) | 125 (≈ 25.2 µg/mL) | 125 (≈ 25.2 µg/mL) | 62.5 (≈ 12.6 µg/mL) | 125 (≈ 25.2 µg/mL) | 125 (≈ 25.2 µg/mL) | 62.5 (≈ 12.6 µg/mL) | 125 (≈ 25.2 µg/mL) | 34.3 (≈ 170 µM) | > 50 | MIC [19]: 125 µM (≈ 25.2 µg/mL); CC10 [22]: 14 µg/mL (≈ 69.6 µM); CC50 [22]: 23.6 µg/mL (≈ 117 µM) |
| Cc1ccc(CSc2cc[n+](CCCCCCCOc3ccc4c(c3)CC[C@@H]3[C@@H]4CC[C@]4(C)C(=O)CC[C@@H]34)cc2)cc1.[Br-] | 1.56 | 3.12 | 3.12 | 0.8 | 3.12 | 6.25 | 3.12 | 1.56 | 6.25 | 4 | 8 | 8 | 8 | 16 | 16 | 16 | 16 | 16 | 3.5 | 13.1 | MIC [19]: 16 µM; MIC [23]: 3.9 µM; MIC [24]: 7.8 µM; MIC [25]: 7.8 µM; MIC [26]: 7.8 µM; MIC [27]: 15.6 µM; MIC [28]: 7.8 µM; CC10 [22]: 1 µg/mL; CC50 [22]: 1.9 µg/mL |
| C[C@]12CC[C@@H]3c4ccc(OCCCCCCC[n+]5ccc(SCc6ccc(Cl)cc6)cc5)cc4CC[C@H]3[C@@H]1CCC2=O.[Br-] | 3.12 | 3.12 | 3.12 | 0.8 | 3.12 | 6.25 | 3.12 | 1.56 | 6.25 | 16 | 16 | 8 | 8 | 16 | 16 | 16 | 16 | 16 | 2.8 | 1 | MIC [29]: 7.8 µM; MIC [23]: 7.8 µM; MIC [30]: 15.6 µM; MIC [31]: 15.6 µM; MIC [32]: 7.8 µM; MIC [24]: 15.6 µM; MIC [33]: 15.6 µM; MIC [25]: 15.6 µM; MIC [34]: 7.8 µM; MIC [26]: 7.8 µM; MIC [35]: 15.6 µM; MIC [36]: 31 µM; MIC [37]: 62.5 µM; MIC [27]: 62.5 µM; MIC [38]: 7.8 µM; MIC [28]: 15.6 µM; CC10 [22]: 1.9 µg/mL; CC50 [22]: 4.1 µg/mL |
